Assay: Toxicity liver stage against HepG2, at 10uM
Assay type: cell-based
Design: test concentration 10 uM, cell line HepG2-A16-CD81EGFP
Conditions: human, HepG2-A16-CD81EGFP cells; read-out: INHIBITION
How it was run: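 Uninfected HepG2-A16-CD81EGFP cells, 3 × 10^3 per well, 1536-well, plated on prespotted compound at 10 μM final, parasite-free screening media added to match infected plates; puromycin 10 μM positive, DMSO 0.5% negative; run in parallel with 48 h PbLuc assay at 37 °C, 5% CO2; viability by CellTiter-Glo luminescence, normalized to controls.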

Compound | cytotoxicity at 10 µM [%]
Cc1cc(S(=O)(=O)NCC2CNCCOC2)c(C)cc1Cl (stereo unspecified) | -0.708
O=C(NCc1ccco1)[C@H]1CC[C@@H]2[C@@H](CCN2c2ncc(F)cn2)O1 | -78.4
COCCN1CCN(Cc2noc(C3CC3)n2)CC1C (stereo unspecified) | 1.43
Cc1ncccc1Oc1ncnc(N2CCC3(CCCO3)CC2)c1C | -6.89
COc1ccc2c(c1)CCCN2C(=O)NC1CCCCNC1=O (stereo unspecified) | -139
CC(C)n1cc(CN2CCCN(C(=O)c3cccn3C)CC2)cn1 | 1.51
O=C(Cc1ccccc1F)N1CCCCC1c1ccn2ccnc2n1 (stereo unspecified) | -3.83
COCCn1cncc1-c1nc2c([nH]1)CC(C)(C)CNC2=O | 8.42
CC(C)C(NC(=O)NCC1CC1)c1nnc2n1CCC2 (stereo unspecified) | -7.44
N#Cc1ccc(CN2CCN(C(=O)C3CCC3)[C@@H]3CS(=O)(=O)C[C@@H]32)cc1 | -9.78
Nc1cc2c(nn1)CCN(C(=O)c1ccccc1Oc1cccnc1)C2 | -6.21
CCN1CCCC1CNC(=O)Cc1c(C)n[nH]c1-c1ccc(OC)cc1 (stereo unspecified) | -3.72
Cc1ccc(C(=O)N(C)CC(=O)N2CCCC2)c(C)c1 | -0.705
CSCC(=O)N1CCCC1c1noc(C2CC2)n1 (stereo unspecified) | 17
COC(=O)CC(c1ccc(OC)c(O)c1)c1oc(C)cc(=O)c1O (stereo unspecified) | -0.634
O=C(Cc1ccsc1)N1C[C@@H]2CN(Cc3ccoc3)CCO[C@@H]2C1 | -1.73
Cc1ccc(Cl)cc1NCc1nc2[nH]c(C)c(C)c(=O)n2n1 | -4.96
COCCN(C)c1ccc(NCc2cscn2)nc1 | 0.513
CC(C)N(C)C(=O)C1CSCN1S(=O)(=O)c1cc(Cl)ccc1Cl (stereo unspecified) | -1.57
Cc1cc(Cl)ccc1NCc1ccc(C(=O)N(C)C)[nH]1 | 7.31
Cc1cc2[nH]c(O)nc2cc1NCc1ccc(F)cc1 | 16.1
CCCN(C)CC1CCN(c2ncc(Br)cn2)C1 (stereo unspecified) | -6.68
COc1cc(CC(=O)Nc2cccc(C(=O)N(C)C)n2)ccc1C | 2.25

Compound | cytotoxicity at 10 µM [%]
CC(=O)Nc1ncc(S(=O)(=O)N2CCCC(C)C2)s1 (stereo unspecified) | 2.28
Cc1nc(NCc2ccco2)nc2c1COCC21CCNC1 (stereo unspecified) | 10.3
N#Cc1cnn(C(=O)CCCOc2ccccc2Cl)c1N | -1.34
Cc1nnc(CN2C[C@H](NC(=O)CC3CCCC3)[C@@H](C3CC3)C2)s1 | -42.4
CC(C)(C)c1ncc2c(n1)CN(c1cc(NCCO)nc(N)n1)C2 | 3.5
O=C1CC(c2ccc(F)cc2)Cc2[nH]c(=O)c(C(=O)O)cc21 (stereo unspecified) | -3.65
Cc1cc(CN(CC(N)=O)CC(C)C)no1 | 3.72
CN(C)c1cnnc(N2CCN(C(=O)CCC3CCCCC3)CC2)c1 | -1.65
COc1ccc2c(c1)CN(Cc1ccco1)C(=O)CCN2 | -2.59
CSCC(C)(O)CNC(=O)c1ccc(F)cc1Br (stereo unspecified) | 0.369
O=C(NCc1csc(Br)c1)c1ccncc1 | 4.38
CCCc1nc(CN(CC)Cc2ccc(O)c(C(=O)O)c2)no1 | -6.33
Cc1nn(C)c(Oc2ccccc2)c1CNC1CCCCNC1=O (stereo unspecified) | 2.56
Cc1cnc(N2Cc3nccn3CC(Cn3nc(C)nc3C)C2)nc1 (stereo unspecified) | -144
Cc1nn(CC(C)C)c(C)c1CC(=O)N1CCCC(NS(C)(=O)=O)C1 (stereo unspecified) | 6.29
Cc1cc(CN(C)C(=O)C2CCCN(C(=O)c3ccc(Cl)cc3)C2)no1 (stereo unspecified) | -15.6
COc1cc(C(=O)N2CCCC(c3cc(C)[nH]n3)C2)ccc1C (stereo unspecified) | -17.5
CC(C)C(=O)N1CC[C@H]2N(C)CC[C@@]2(C(=O)Nc2cccnc2)CC1 | -121
O=C1CC2(CCCCC2)CC(=O)N1CC(O)COCc1ccc(Cl)cc1 (stereo unspecified) | -1.04
CCNC(=O)NC(=O)CN1CCC(c2cccc(F)c2)C1 (stereo unspecified) | -9.45
COCCN1CCN(Cc2cccc(C(N)=O)c2)CC1C (stereo unspecified) | 0.794
COc1ccccc1CN1CC[C@H](c2nnc(-c3cncn3C)o2)C1 | 8.33
CC(C)N(C)Cc1cnc2n1CCN(C(=O)Cc1ccccn1)C2 | -0.405

Compound | cytotoxicity at 10 µM [%]
O=C1c2cc(Br)cc(Br)c2OCC1(CN1CCCC1)CN1CCCC1 | -7.83
Cc1n[nH]c(C)c1-c1nccnc1CC1CCCN(C)C1 (stereo unspecified) | -18.3
COc1ccc(C(=O)C2CCCN(c3cc(OC)ncn3)C2)c(C)c1 (stereo unspecified) | 48
O=C(CN1CCCC1Cn1cncn1)NCCC1=CCCCC1 (stereo unspecified) | -16.5
Cc1cc(C)c(CNC(=O)N2CCC(N3CCCC3)CC2)c(=O)[nH]1 | -3.52
COCCN1CCN(C(=O)c2ccncc2F)Cc2cccnc21 | 10
O=C(Cc1cccs1)N1C[C@H]2CN(CC3CCCO3)CC[C@H]2C1 (stereo partly specified) | 4.96
COc1cc(CNC(C)Cn2cccn2)cc(Cl)c1OC (stereo unspecified) | -1.14
Cn1ccc2c(C(=O)N3CCCC(c4nnc[nH]4)C3)cccc21 (stereo unspecified) | 1.92
Cc1ccc(S(=O)(=O)N2CCC3(CC(C(=O)NCC4CC4)=NO3)C2)cc1 (stereo unspecified) | 4.35
CCn1nc2c(cc1=O)CN(Cc1nc3ccccc3c(=O)[nH]1)CC2 | -4.71
c1ccc2nc(N3CCCC3)c(NCc3nnc4n3CCC4)nc2c1 | 6.9
COc1ccc(OCc2nc(C(=O)NCCN3CCOCC3)co2)cc1 | 1.87
Cc1ccc(CN2CCN(C3CCCC3)CC2CCO)o1 (stereo unspecified) | -6.05
OCC1(O)CCN(c2ncccc2C(F)(F)F)CC1 | -13.6
OCCNC1CSCCc2ccccc21 (stereo unspecified) | -1.44
Cc1n[nH]c(C)c1C1COCCN1C(=O)c1n[nH]c2ccccc12 (stereo unspecified) | -3.63
Cc1ccc(CN(C)C(=O)CN2CCCC2c2cnn(C)c2)o1 (stereo unspecified) | -1.69
CCNS(=O)(=O)c1cccc(CSC)c1 | 5.5
Cc1c(F)cccc1NC(=O)N(C(C)CS(C)(=O)=O)C1CC1 (stereo unspecified) | 8.29
Cc1cc(NC(=O)NCc2ccc(C)s2)no1 | -5.29
CC(NC(=O)C1=NN(C)C(=O)CC1)c1ccc(F)cc1F (stereo unspecified) | -4.4
COc1ccccc1CNC(=O)CN(C)C(C)c1ccon1 (stereo unspecified) | -4.29

Compound | cytotoxicity at 10 µM [%]
CC(C)c1cc(C(=O)N2CCCC(Cn3cc(CO)nn3)C2)on1 (stereo unspecified) | -6.27
CC(C)(C)OC(=O)N1CCC(NCc2cnn(C(C)(C)C)c2)CC1 | 4.85
Cc1nccn1-c1cc(CNC(=O)c2ccnc(N(C)C)c2)ccn1 | 2.32
Cc1nc(C)n(C2CCCN(C(=O)c3cccc4[nH]ncc34)C2)n1 (stereo unspecified) | -4.72
CN(C)CCNC(=O)c1cc2c(s1)CCN2S(C)(=O)=O | 0.705
CC(Cn1cncc1-c1cnn(C2CCCCC2)c1)N1CCCCC1 (stereo unspecified) | 2.87
Cc1cnc(C(=O)NCc2ccnc(N(C)C)c2)cn1 | -1.07
COc1ccc(CN2CC[C@@]3(C2)[C@H](O)CN(C)S3(=O)=O)cc1F | -7.86
O=S1(=O)COCCN1Cc1ccc(Cl)c(Cl)c1 | 8.44
OC[C@H]1CCN(Cc2ccc3ccccc3n2)C[C@@H]1O | -6
Cc1nnc2n1CCN(C(=O)C1CCC(n3cccc3)CC1)C2 (stereo unspecified) | -1.05
COCCN1CCCC(O)(CN2CCN(c3ccncc3C)CC2)C1=O (stereo unspecified) | -6.45
CS(=O)(=O)Cc1nc(CCc2ccccc2)nn1-c1ccccn1 | 3.36
COc1ncccc1C(=O)N1CC[C@H]2C[C@@H](c3noc(C)n3)O[C@@H]2C1 | 4.76
O=C(N1CCCC1)N1CCC(c2nccn2Cc2cscn2)CC1 | 4.8
Cc1ccc(CC(NC(=O)CCS(C)(=O)=O)c2ccccn2)cc1 (stereo unspecified) | -11
c1ccc(CCCn2ccnc2-c2cn(C3CCNCC3)nn2)nc1 | -1.86
COc1cccc(Cn2cc(C3=CCN(CCO)CC3)cn2)c1 | -10.2
COCCN1C(=O)CC[C@@H]2[C@H]1CCN2Cc1cccc(C#N)c1 | -33.1
Oc1ccc(N2CCC(Cc3ccccc3)CC2)nn1 | 45.4
Cc1cc(F)c2c(c1)CCCN2Cc1nc2c(cnn2C)c(=O)[nH]1 | 1.89
Cc1cnn(C2CCCN(C(=O)Cn3ccc(=O)n(C)c3=O)C2)c1 (stereo unspecified) | 1.99
Cc1nc2cc(C(=O)N3CCCC(n4cncn4)C3)ccc2n1C (stereo unspecified) | -8.26

Compound | cytotoxicity at 10 µM [%]
Cc1cc(C)nc(N2CCC(OCCN3CCCCC3)C2)n1 (stereo unspecified) | -53.6
O=C(COCc1ccccc1Cl)N1CCN(c2cnccn2)CC1 | 7.57
Cc1nc(C(=O)N2CCCC(c3ccc4sc(N)nc4n3)C2)co1 (stereo unspecified) | -11.9
CSCCc1ccc(NC(=O)NCc2ccnc(N(C)C)c2)cc1 | 0.661
CS(=O)(=O)CCC(=O)NC1(c2cccc(C(F)(F)F)c2)CCC1 | -40.1
c1cnn(C[C@@H]2C[C@@H]3CN(CC4CC4)CC[C@@H]3N2c2nccs2)c1 | 9.1
CCc1sc(C(=O)Nc2cnn(CC(N)=O)c2)cc1C | -2.68
CN(C)c1cc(CNC(=O)Nc2ccc(F)cc2)ccn1 | 0.0418
Cc1ccc(N2CC[C@@H]3[C@@H]2CCN3C(=O)c2cscn2)nn1 | 5.38
CC(C)N1CCC(CC(=O)N(C)CC(=O)c2ccc(O)cc2)CC1 | 5.21
CC(C)Cc1nnc(SCC(=O)O)n1-c1ccc(F)cc1F | -6.13
CC(=O)NC1CCCN(C(=O)NCc2cccnc2-n2cccn2)C1 (stereo unspecified) | 5.56
COc1cc(C(=O)N(Cc2cccs2)C2CC2)cc2c1OCCO2 | 8.45
O=C(N1CCOCC1)N1CCc2ncnc(NC3CCC3)c2CC1 | -1.92
CNC(=O)c1ccc(CNC(=O)c2cc(C(C)C)n(C)n2)cc1 | -9.71
Cc1cc(C(=O)N2C[C@@H]3COC[C@]3(CN(C)C)C2)c(C)o1 | -131
CNc1nc(C(=O)N2CCN(c3ccc(Cl)c(Cl)c3)CC2)cs1 | 13.9
CSCCC(=O)N1CCCC(c2ncc[nH]2)C1 (stereo unspecified) | -1.64
Cc1csc(C2(NCC(O)COC(C)C)CCCC2)n1 (stereo unspecified) | 4.53

From ChEMBL document CHEMBL4513216, “Probing the Open Global Health Chemical Diversity Library for Multistage-Active Starting Points for Next-Generation Antimalarials” (ACS Infect Dis, 2020)
